Measurements as given in ChEMBL document CHEMBL5653631, “A Potent and Selective ULK1 Inhibitor Suppresses Autophagy and Sensitizes Cancer Cells to Nutrient Stress” (iScience, 2018).
Values belong to the molecule of their own block, whether it stands above or below them.

What was measured:
[1] = molecular target: Platelet-derived growth factor receptor alpha (Homo sapiens) (UniProt P16234); experiment: Inhibition of human recombinant PDGFRa at 500 nM related to control ULK1
[2] = molecular target: T1, Dual specificity tyrosine-phosphorylation-regulated kinase 3 (Homo sapiens) (UniProt O43781); experiment: Inhibition of human recombinant DYRK3 at 500 nM related to control ULK1
T1 sequence (whole entry): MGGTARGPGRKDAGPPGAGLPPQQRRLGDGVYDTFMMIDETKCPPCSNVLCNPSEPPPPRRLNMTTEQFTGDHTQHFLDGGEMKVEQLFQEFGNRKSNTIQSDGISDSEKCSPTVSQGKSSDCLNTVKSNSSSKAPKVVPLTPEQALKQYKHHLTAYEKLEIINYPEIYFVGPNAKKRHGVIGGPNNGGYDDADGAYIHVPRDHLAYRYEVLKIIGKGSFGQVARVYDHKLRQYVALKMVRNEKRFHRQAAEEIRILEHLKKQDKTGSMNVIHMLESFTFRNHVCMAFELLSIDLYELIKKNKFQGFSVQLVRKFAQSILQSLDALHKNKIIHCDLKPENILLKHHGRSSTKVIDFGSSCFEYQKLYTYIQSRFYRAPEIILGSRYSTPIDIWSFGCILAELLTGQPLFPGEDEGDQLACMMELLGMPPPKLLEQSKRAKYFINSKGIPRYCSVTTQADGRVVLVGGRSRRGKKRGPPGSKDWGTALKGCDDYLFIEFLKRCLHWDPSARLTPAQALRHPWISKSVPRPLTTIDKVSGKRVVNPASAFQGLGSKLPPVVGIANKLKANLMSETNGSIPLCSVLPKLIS

[3] = molecular target: Mitogen-activated protein kinase 1 (Homo sapiens) (UniProt P28482); experiment: Inhibition of human recombinant Erk2 at 500 nM related to control ULK1
[4] = molecular target: Serine/threonine-protein kinase 35 (Homo sapiens) (UniProt Q8TDR2); experiment: Inhibition of human recombinant CLIK1 at 500 nM related to control ULK1
[5] = molecular target: Tyrosine-protein kinase Fyn (Homo sapiens) (UniProt P06241); experiment: Inhibition of human recombinant FYN at 15 nM in presence of ATP by radiometric assay relative to control
[6] = molecular target: T2, Myosin-IIIb (Homo sapiens) (UniProt Q8WXR4); experiment: Inhibition of human recombinant MYO3B at 15 nM in presence of ATP by radiometric assay relative to control
T2 sequence (whole entry): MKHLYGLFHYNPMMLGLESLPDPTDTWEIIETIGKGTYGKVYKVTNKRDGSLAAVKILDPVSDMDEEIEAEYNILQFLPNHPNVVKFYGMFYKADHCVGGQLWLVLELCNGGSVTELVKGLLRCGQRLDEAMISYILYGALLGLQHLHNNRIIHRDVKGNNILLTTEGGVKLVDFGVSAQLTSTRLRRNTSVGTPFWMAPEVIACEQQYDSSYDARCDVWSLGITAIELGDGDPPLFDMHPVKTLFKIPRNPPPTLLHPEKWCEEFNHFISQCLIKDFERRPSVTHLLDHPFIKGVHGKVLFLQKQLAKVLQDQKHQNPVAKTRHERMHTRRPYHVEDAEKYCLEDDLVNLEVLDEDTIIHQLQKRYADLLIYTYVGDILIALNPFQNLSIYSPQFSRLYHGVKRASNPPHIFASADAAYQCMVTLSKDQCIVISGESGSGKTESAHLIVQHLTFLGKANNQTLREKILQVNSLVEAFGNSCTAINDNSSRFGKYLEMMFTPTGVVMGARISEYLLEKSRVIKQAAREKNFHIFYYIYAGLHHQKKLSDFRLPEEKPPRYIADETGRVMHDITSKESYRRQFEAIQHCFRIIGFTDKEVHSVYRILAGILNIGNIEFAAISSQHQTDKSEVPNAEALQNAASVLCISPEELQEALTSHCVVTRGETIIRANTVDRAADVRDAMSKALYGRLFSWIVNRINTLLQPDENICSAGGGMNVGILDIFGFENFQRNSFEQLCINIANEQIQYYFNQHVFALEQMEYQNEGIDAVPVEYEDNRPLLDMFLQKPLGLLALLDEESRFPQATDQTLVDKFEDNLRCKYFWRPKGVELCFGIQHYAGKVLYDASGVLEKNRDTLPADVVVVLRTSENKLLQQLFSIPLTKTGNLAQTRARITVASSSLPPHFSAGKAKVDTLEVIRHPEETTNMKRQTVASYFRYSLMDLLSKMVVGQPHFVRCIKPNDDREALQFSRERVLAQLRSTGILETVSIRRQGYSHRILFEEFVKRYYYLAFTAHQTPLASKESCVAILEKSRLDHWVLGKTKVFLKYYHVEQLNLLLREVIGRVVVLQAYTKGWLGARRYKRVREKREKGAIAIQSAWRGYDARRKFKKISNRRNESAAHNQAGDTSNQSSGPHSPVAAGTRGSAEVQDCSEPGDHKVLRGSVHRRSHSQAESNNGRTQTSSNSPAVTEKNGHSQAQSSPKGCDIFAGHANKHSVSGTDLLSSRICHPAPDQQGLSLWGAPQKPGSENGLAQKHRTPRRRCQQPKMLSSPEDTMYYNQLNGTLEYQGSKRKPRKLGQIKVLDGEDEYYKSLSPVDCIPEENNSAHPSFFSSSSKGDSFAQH

[7] = molecular target: Calcium/calmodulin-dependent protein kinase type II subunit beta (Homo sapiens) (UniProt Q13554); experiment: Inhibition of human recombinant CaMK2b at 15 nM in presence of ATP by radiometric assay relative to control
[8] = molecular target: Macrophage colony-stimulating factor 1 receptor (Homo sapiens) (UniProt P07333); experiment: Inhibition of human recombinant FMS at 15 nM in presence of ATP by radiometric assay relative to control
[9] = molecular target: Mitogen-activated protein kinase kinase kinase 9 (Homo sapiens) (UniProt P80192); experiment: Inhibition of human recombinant MLK1 at 15 nM in presence of ATP by radiometric assay relative to control
[10] = molecular target: Serine/threonine-protein kinase Nek4 (Homo sapiens) (UniProt P51957); experiment: Inhibition of human recombinant NEK4 at 15 nM related to control ULK1
[11] = molecular target: Rho-associated protein kinase 2 (Homo sapiens) (UniProt O75116); experiment: Inhibition of human recombinant ROCK2 at 40 nM in presence of ATP by radiometric assay relative to control
[12] = molecular target: Protein-tyrosine kinase 6 (Homo sapiens) (UniProt Q13882); experiment: Inhibition of human recombinant BRK at 40 nM in presence of ATP by radiometric assay relative to control
How it was run: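 Part of a radiometric in vitro activity panel of 327 recombinant human kinases. Each kinase was tested in duplicate at one inhibitor concentration. Activity remaining was expressed as a percentage of the vehicle control, and percent inhibition was taken as 100 minus that value.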

[13] = molecular target: Serine/threonine-protein kinase PRP4 homolog (Homo sapiens) (UniProt Q13523); experiment: Inhibition of human recombinant PRP4 at 40 nM in presence of ATP by radiometric assay relative to control
[14] = molecular target: Casein kinase I isoform gamma-3 (Homo sapiens) (UniProt Q9Y6M4); experiment: Inhibition of human recombinant CK1g3 at 40 nM related to control ULK1

Chain of Serine/threonine-protein kinase 35 (Homo sapiens) (Q8TDR2 whole entry): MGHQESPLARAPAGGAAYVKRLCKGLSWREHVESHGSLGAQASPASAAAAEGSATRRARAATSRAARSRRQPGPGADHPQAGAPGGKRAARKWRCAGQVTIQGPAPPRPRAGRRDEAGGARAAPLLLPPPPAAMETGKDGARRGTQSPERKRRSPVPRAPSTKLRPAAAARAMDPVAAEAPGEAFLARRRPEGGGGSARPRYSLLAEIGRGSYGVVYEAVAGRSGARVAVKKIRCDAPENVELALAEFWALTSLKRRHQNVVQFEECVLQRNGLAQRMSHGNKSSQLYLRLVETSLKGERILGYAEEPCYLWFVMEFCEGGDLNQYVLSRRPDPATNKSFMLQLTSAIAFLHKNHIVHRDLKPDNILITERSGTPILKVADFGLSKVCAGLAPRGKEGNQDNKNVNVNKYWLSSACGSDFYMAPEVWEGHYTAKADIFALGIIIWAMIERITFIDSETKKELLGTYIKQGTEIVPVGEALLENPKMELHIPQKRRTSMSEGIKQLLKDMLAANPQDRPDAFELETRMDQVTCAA
Chain of Mitogen-activated protein kinase kinase kinase 9 (Homo sapiens) (P80192 whole entry, looked up): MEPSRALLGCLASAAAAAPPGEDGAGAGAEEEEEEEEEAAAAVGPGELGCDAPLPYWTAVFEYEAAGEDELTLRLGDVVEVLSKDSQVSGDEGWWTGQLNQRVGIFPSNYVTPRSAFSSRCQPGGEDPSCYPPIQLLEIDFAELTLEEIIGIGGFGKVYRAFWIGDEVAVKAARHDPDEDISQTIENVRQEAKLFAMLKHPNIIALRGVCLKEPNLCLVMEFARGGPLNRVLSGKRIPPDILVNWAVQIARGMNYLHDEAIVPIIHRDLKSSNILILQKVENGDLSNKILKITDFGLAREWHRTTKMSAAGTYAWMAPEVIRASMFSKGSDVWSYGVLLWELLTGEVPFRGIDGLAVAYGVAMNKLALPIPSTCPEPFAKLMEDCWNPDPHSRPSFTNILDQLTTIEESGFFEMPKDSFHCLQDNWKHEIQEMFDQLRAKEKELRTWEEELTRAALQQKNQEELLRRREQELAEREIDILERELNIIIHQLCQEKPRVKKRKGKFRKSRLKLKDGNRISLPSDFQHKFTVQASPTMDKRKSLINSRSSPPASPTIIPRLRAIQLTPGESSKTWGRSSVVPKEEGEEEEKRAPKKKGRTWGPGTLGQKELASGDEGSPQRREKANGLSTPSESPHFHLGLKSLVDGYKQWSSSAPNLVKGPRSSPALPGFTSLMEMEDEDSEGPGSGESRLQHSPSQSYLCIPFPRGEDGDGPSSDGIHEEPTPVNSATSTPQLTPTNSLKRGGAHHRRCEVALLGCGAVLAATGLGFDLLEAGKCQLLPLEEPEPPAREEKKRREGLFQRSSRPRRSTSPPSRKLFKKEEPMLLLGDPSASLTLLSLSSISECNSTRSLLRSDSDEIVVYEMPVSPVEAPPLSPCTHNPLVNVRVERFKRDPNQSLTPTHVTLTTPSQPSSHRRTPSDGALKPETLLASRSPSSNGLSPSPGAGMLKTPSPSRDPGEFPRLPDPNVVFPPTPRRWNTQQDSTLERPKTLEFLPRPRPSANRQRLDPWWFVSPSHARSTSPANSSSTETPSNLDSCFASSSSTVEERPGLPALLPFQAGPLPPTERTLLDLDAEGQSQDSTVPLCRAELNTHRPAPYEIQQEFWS
Chain of Calcium/calmodulin-dependent protein kinase type II subunit beta (Homo sapiens) (Q13554 whole entry): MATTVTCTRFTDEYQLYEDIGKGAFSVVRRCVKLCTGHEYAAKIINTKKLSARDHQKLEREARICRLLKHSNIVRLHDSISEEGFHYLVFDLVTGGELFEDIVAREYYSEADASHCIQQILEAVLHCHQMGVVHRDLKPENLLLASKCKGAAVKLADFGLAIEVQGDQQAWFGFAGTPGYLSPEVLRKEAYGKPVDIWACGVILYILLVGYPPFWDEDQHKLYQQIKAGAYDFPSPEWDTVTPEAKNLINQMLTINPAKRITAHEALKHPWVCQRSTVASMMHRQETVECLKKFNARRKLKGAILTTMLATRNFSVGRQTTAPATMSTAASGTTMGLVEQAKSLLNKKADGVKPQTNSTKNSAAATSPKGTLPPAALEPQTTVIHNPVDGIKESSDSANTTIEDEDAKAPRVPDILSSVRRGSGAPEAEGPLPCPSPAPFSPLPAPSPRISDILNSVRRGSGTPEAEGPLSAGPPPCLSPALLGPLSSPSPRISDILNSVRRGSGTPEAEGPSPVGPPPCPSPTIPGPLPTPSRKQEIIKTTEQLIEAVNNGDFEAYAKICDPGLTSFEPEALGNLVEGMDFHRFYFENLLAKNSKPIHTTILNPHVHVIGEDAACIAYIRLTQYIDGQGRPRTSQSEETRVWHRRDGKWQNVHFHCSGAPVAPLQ
Chain of Serine/threonine-protein kinase PRP4 homolog (Homo sapiens) (Q13523 whole entry, canonical isoform): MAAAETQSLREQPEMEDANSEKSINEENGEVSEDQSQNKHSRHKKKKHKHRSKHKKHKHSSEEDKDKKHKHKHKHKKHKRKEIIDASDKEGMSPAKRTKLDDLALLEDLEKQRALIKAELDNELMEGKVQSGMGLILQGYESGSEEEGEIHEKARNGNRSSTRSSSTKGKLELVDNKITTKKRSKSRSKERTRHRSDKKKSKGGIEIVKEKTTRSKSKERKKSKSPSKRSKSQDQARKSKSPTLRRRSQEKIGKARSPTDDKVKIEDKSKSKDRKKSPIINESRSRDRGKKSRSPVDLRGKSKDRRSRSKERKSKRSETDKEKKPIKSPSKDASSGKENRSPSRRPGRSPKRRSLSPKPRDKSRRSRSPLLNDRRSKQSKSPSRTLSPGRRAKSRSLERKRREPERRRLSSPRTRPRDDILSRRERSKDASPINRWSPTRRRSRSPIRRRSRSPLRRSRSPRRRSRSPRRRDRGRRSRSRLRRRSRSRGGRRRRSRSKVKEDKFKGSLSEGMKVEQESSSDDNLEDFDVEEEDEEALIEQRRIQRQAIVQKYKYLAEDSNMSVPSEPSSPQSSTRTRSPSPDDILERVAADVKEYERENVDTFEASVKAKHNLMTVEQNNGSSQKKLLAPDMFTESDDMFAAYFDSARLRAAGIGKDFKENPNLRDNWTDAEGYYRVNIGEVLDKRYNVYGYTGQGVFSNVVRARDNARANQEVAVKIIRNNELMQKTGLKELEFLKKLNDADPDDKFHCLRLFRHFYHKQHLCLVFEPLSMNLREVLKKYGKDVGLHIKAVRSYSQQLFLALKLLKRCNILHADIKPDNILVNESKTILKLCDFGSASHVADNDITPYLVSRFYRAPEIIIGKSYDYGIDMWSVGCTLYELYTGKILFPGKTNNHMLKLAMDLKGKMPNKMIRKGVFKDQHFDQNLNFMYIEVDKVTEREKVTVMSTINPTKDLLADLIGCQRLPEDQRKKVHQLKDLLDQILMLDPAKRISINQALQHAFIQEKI
Chain of Protein-tyrosine kinase 6 (Homo sapiens) (Q13882 whole entry, looked up): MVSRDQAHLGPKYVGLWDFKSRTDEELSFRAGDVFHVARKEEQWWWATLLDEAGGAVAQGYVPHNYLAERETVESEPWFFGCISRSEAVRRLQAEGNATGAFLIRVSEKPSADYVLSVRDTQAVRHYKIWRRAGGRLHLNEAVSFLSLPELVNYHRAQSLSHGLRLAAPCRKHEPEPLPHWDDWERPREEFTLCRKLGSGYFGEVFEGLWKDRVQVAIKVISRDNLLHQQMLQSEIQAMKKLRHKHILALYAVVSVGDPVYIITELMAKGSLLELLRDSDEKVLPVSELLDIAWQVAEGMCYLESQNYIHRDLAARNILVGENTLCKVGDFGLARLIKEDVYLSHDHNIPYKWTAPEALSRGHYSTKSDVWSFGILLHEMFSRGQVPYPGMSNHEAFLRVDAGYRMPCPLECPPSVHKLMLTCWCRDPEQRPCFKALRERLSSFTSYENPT
Chain of Mitogen-activated protein kinase 1 (Homo sapiens) (P28482 whole entry): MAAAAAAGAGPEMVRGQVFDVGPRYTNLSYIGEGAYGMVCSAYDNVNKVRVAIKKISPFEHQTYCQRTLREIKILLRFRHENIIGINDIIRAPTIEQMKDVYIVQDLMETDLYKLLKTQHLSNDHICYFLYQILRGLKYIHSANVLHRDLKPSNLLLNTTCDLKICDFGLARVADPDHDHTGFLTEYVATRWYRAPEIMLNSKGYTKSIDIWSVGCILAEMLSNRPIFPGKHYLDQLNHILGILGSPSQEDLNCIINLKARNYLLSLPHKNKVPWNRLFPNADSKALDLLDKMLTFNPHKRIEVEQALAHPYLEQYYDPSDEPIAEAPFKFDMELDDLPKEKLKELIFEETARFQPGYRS
Chain of Serine/threonine-protein kinase Nek4 (Homo sapiens) (P51957 whole entry, looked up): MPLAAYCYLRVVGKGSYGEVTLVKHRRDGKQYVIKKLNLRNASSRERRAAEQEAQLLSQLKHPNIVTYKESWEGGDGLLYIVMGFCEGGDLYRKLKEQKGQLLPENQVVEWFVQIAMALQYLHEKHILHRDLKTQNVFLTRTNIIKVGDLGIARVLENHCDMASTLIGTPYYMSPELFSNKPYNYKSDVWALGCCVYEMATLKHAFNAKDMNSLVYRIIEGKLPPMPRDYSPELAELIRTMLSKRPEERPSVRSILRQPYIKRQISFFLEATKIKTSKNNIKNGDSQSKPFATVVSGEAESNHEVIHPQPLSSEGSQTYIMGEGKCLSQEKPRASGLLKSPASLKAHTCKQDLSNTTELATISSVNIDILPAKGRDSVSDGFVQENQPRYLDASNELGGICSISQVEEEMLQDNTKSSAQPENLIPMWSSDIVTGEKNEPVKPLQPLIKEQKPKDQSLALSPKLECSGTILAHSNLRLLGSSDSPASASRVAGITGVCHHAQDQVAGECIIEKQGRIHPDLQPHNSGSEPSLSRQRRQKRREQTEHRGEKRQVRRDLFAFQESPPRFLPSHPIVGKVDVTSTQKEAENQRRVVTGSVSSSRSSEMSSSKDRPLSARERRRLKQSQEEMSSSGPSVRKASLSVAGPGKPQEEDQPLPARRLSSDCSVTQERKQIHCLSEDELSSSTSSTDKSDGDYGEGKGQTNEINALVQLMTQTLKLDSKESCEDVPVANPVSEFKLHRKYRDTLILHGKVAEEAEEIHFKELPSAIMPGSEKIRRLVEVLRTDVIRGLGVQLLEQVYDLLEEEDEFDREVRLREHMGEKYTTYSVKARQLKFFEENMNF

fold change (FC) [1]: 0
fold change (FC) [2]: 0
fold change (FC) [3]: 0
fold change (FC) [4]: 0.04
Structure (SMILES): CNC(=O)c1ccccc1Oc1nc(Nc2cc(OC)c(OC)c(OC)c2)ncc1Br

inhibition [5]: 16%
inhibition [6]: 6%
inhibition [7]: 10%
inhibition [8]: 17%
inhibition [9]: 0%
fold change (FC) [10]: 0.07
Structure (SMILES): CC(C)[C@H](NC(=O)c1cc(-c2cnn3cc(-c4ccc(OCCN5CCCCC5)cc4)cnc23)cs1)C(F)(F)F

inhibition [11]: 2%
inhibition [12]: 0%
inhibition [13]: 6%
fold change (FC) [14]: 0.05
Structure (SMILES): O=C(N[C@@H](C1CC1)C(F)(F)F)c1cc(-c2cnn3cc(-c4ccc(F)cc4)cnc23)cs1
